Assay results published in ChEMBL document CHEMBL4052637, “Discovery and Characterization of R/S-N-3-Cyanophenyl-N'-(6-tert-butoxycarbonylamino-3,4-dihydro-2,2-dimethyl-2H-1-benzopyran-4-yl)urea, a New Histone Deacetylase Class III Inhibitor Exerting Antiproliferative Activity against Cancer Cell Lines” (J Med Chem, 2017).
Active and inactive are the calls of the source. The calls are words filed in the database; no cut-off is given here.

Legend:
SF-539 = test: Growth inhibition of human SF539 cells after 48 hrs by SRB assay; format: functional; details: SF-539, 48 h
[1] = target: T1, NAD-dependent protein deacetylase sirtuin-1 (Homo sapiens) (UniProt Q96EB6); test: Inhibition of SIRT1 in human U373 cells assessed as increase of histone H4 acetylation at 5 uM after 8 hrs by Western blotting method relative to control; format: cell-based
T1 sequence (whole entry): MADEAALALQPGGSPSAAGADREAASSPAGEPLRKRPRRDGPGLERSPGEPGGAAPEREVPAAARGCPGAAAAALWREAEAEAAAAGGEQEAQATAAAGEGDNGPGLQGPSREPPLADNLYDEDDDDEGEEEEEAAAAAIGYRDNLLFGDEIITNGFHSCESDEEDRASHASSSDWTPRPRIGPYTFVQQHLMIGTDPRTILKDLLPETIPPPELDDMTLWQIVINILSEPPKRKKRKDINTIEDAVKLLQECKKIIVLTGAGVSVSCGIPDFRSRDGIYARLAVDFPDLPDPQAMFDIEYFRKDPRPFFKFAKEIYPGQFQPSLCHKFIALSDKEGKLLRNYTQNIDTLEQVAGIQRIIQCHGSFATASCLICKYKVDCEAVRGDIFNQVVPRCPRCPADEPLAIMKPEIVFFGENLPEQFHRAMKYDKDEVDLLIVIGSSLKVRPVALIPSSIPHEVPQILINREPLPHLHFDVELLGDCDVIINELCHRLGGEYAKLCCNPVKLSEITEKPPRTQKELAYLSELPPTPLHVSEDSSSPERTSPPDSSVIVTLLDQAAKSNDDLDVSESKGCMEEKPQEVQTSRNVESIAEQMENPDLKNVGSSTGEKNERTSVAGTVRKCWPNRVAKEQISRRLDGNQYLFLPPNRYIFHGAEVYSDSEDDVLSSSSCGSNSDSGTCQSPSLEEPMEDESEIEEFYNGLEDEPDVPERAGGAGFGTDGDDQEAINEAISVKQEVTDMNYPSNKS

[2] = Antiproliferative activity against human U373 cells after 72 hrs by MTT assay; format: functional, cell-based, U-373MG ATCC; details: U373 MG
Procedure, shortened: (§1)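 MTT assay: cells in RPMI 1640 with 10% heat-inactivated FCS at 37 °C and 5% CO2 were seeded 24 h before treatment. They were exposed 72 h to compound at 0.01–100 μM, with DMSO as solvent.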

A498 = test: Growth inhibition of human A498 cells after 48 hrs by SRB assay; format: functional; details: A498, 48 h
Hs 683 [3] = test: Cell cycle arrest in human Hs683 cells assessed as accumulation at G2/M phase at 2 uM after 24 to 48 hrs by propidium iodide staining-based flow cytometry; format: functional; details: 5.8 uM, in the assay text read “at 5.8 uM” for “at 2 uM”
Procedure, shortened: (§2)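 Cells were exposed to compound at the IC50 for each line from the 72 h MTT assay, or to a reference HDAC inhibitor at 2 μM. Cell cycle distribution was analyzed after 24 and 48 h. Results are mean ± SD of three independent experiments, with p values against control cells.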

NCI-H23 = test: Growth inhibition of human NCI-H23 cells after 48 hrs by SRB assay; format: functional; details: NCI-H23, 48 h
U-373MG ATCC = test: Cell cycle arrest in human U373 cells assessed as accumulation at sub-G1 phase at IC50 for MTT assay after 24 to 48 hrs by propidium iodide staining-based flow cytometry; format: functional; procedure, shortened: as §2
[4] = target: Histone deacetylase 2 (Homo sapiens) (UniProt Q92769); test: Inhibition of His-tagged recombinant full length human HDAC2 expressed in baculovirus infected insect cells at 0.1 to 100 uM using Fluor-de-Lys-SIRT1 as substrate after 15 mins by fluorescence assay
[5] = target: T1, NAD-dependent protein deacetylase sirtuin-1 (Homo sapiens); test: Inhibition of SIRT1 in human U373 cells assessed as increase of histone H4 acetylation at 10 to 25 after 8 to 24 hrs by Western blotting method; format: cell-based
[6] = target: T2, NAD-dependent protein deacetylase sirtuin-2 (Homo sapiens) (UniProt Q8IXJ6); test: Inhibition of SIRT2 in human Hs683 cells assessed as increase of alpha-tubulin acetylation at 2.5 uM after 8 hrs by Western blotting method relative to control; format: cell-based
T2 sequence (whole entry): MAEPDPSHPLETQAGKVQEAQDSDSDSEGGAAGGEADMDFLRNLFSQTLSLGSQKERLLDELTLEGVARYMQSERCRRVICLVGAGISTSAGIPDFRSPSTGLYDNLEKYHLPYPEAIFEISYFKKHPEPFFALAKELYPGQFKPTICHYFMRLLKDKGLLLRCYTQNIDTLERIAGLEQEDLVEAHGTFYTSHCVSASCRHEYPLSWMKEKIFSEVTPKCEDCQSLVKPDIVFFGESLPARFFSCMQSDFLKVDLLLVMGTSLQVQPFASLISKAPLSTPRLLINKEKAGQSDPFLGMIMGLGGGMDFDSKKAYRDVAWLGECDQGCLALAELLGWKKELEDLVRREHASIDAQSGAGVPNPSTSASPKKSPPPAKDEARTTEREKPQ

[7] = target: T1, NAD-dependent protein deacetylase sirtuin-1 (Homo sapiens); test: Inhibition of SIRT1 in human Hs683 cells assessed as increase of histone H4 acetylation at 2.5 uM after 8 hrs by Western blotting method relative to control; format: cell-based
MDA-MB-435 = test: Growth inhibition of human MDA-MB-435 cells after 48 hrs by SRB assay; format: functional; details: MDA-MB-435, 48 h
A2780 = test: Antiproliferative activity against human A2780 cells after 72 hrs by MTT assay; format: functional, cell-based; procedure, shortened: as §1
KM12 = test: Growth inhibition of human KM12 cells after 48 hrs by SRB assay; format: functional; details: KM12, 48 h
Hs 683 [8] = test: Inhibition of spheroid forming capacity of human Hs683 cells assessed as decrease in surface area of tumor spheroids at 5 to 10 uM treated for 24 hrs measured after 96 hrs by bright field microscopic method; format: functional, cell-based
Procedure, shortened: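 Spheroids formed from 1 × 10^3 cells in 25 μL. Cells were pretreated 24 h with compound then left untreated 96 h, or untreated spheroids were cultured 96 h with compound. Surface measured from bright-field images; volume in voxels from 3D plots after image segmentation. Mean ± SD of three independent experiments.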

KBC1 = test: Antiproliferative activity against human KBC1 cells overexpressing ABCB1 after 72 hrs by MTT assay; format: functional, cell-based; procedure, shortened: as §1
Hs 683 [9] = test: Potency index, ratio of sirtinol IC50 to test compound IC50 for human Hs683 cells; format: functional
Hs 683 [10] = test: Inhibition of 3D tumor-like growth of human Hs683 cells assessed as decrease in ATP level at 5 to 10 uM treated for 24 hrs measured after 96 hrs by CellTiter-Glo assay; format: functional, cell-based
Procedure, shortened: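 Spheroids were grown from a starting suspension of 1 × 10^3 cells in 25 μL. Cells were pretreated 24 h with compound, then left untreated for 96 h. Spheroids were harvested and mixed with CellTiter-Glo 3D reagent, shaken 5 min and stabilized 25 min, then luminescence was read. Mean ± SD of three independent experiments.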

[11] = target: NAD-dependent protein deacetylase sirtuin-3, mitochondrial (Homo sapiens, UniProt Q9NTG7); test: Inhibition of N-terminal His-tagged recombinant human SIRT-3 expressed in Escherichia coli using Fluor-de-Lys-SIRT1 as substrate after 15 mins by fluorescence assay
RXF 393 = test: Growth inhibition of human RXF393 cells after 48 hrs by SRB assay; format: functional; details: RXF 393, 48 h

NAD-dependent protein deacetylase sirtuin-3, mitochondrial, sequence (Q9NTG7 whole entry): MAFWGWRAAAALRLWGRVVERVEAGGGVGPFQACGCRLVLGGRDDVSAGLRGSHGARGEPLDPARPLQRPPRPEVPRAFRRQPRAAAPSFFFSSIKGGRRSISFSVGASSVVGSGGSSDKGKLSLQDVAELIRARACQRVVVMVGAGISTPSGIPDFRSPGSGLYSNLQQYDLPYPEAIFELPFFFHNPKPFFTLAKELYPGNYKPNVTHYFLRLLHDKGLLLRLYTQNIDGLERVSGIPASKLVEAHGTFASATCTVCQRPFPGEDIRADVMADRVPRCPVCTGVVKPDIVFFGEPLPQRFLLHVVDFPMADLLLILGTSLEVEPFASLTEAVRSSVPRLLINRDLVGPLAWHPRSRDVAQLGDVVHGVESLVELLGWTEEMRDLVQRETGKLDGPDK
Histone deacetylase 2 (Homo sapiens), sequence (Q92769 whole entry): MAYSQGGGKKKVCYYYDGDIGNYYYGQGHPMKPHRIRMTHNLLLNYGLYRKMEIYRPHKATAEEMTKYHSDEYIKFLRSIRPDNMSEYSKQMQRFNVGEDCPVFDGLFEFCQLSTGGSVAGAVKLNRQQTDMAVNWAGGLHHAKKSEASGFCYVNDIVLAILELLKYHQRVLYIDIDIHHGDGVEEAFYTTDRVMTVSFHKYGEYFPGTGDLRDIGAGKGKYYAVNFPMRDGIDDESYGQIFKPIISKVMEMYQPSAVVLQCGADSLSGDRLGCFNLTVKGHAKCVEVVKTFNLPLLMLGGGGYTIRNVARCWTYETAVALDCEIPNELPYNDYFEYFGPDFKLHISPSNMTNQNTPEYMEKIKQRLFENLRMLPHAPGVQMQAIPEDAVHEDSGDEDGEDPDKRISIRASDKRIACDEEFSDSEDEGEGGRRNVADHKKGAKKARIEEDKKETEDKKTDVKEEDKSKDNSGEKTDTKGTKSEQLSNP

Compound: CC(C)(C)OC(=O)Nc1ccc2c(c1)C(NC(=O)Nc1cccc(C#N)c1)CC(C)(C)O2 (stereo not given)
- GI50 (SF-539): 6.61 µM
- fold change (FC) [1]: 1.3
- IC50 [2]: 6 to 7.5 µM
- GI50 (A498): 7.08 µM
- Activity (Hs 683 [3]): Active
- GI50 (NCI-H23): 1.12 µM
- Activity (U-373MG ATCC): inactive
- inhibition [4]: inactive
- inhibition [5]: Active
- fold change (FC) [6]: 1.2
- fold change (FC) [7]: 1.9
- GI50 (MDA-MB-435): 1.48 µM
- Activity (A2780): Active
- GI50 (KM12): 4.07 µM
- inhibition (Hs 683 [8]): Active
- Activity (KBC1): Active
- Ratio IC50 (Hs 683 [9]): 6
- inhibition (Hs 683 [10]): Active
- IC50 [11]: > 200 µM
- GI50 (RXF 393): 6.17 µM
